The results in this text go back to ChEMBL document CHEMBL2169806, “Design, synthesis, and pharmacological evaluation of N-acylhydrazones and novel conformationally constrained compounds as selective and potent orally active phosphodiesterase-4 inhibitors” (J Med Chem, 2012).

The subject of data set [1] is Mus musculus. Description: Antiinflammatory activity in A/J mouse assessed as inhibition of LPS-induced airway resistance provoked by methacholine at 3 mg/kg, po administered 1 hr prior to LPS-challenge measured after 18 hrs relative to vehicle-treated control. Type of data set: functional.
Data set [2] has as its system Mus musculus. Description: Antiinflammatory activity in A/J mouse assessed as inhibition of neutrophil accumulation in bronchoalveolar space at 3 mg/kg, po administered 1 hr prior to LPS-challenge measured after 18 hrs relative to vehicle-treated control. The data set is classed as functional. The conditions noted are these: Lung.
The subject of data set [3] is Mus musculus. Description: Antiinflammatory activity in A/J mouse assessed as inhibition of LPS-induced airway elastance provoked by methacholine at 3 mg/kg, po administered 1 hr prior to LPS-challenge measured after 18 hrs relative to vehicle-treated control. The data set is classed as functional.
A short description of data set [4]: Inhibition of bovine PDE3 using [3H]cAMP as substrate. More on the design: species or system Bos taurus.
The species named for data set [5] is Bos taurus. The experiment in a line: Inhibition of bovine PDE4 using [3H]cAMP as substrate at 10 uM. In short, it runs like this: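 Enzyme was PDE4 isolated from the media layer of bovine aorta, run in the two-step activity assay at 1 μM cAMP.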
Data set [6] has as its system Mus musculus. The experiment in a line: Proemetic activity in A/J mouse assessed as reversal of xylazine/katamine-induced anesthesia at 30 to 200 umol/kg, sc administered 30 mins prior xylazine/ketamine-administration. Type of data set: ADME, organism-based. The note with it: in vivo, 0.5 h.
For data set [7], the target named is 3',5'-cyclic-AMP phosphodiesterase 4D (Homo sapiens, UniProt Q08499). Description: Inhibition of human recombinant PDE4D.
Chain of 3',5'-cyclic-AMP phosphodiesterase 4D (Q08499 whole entry): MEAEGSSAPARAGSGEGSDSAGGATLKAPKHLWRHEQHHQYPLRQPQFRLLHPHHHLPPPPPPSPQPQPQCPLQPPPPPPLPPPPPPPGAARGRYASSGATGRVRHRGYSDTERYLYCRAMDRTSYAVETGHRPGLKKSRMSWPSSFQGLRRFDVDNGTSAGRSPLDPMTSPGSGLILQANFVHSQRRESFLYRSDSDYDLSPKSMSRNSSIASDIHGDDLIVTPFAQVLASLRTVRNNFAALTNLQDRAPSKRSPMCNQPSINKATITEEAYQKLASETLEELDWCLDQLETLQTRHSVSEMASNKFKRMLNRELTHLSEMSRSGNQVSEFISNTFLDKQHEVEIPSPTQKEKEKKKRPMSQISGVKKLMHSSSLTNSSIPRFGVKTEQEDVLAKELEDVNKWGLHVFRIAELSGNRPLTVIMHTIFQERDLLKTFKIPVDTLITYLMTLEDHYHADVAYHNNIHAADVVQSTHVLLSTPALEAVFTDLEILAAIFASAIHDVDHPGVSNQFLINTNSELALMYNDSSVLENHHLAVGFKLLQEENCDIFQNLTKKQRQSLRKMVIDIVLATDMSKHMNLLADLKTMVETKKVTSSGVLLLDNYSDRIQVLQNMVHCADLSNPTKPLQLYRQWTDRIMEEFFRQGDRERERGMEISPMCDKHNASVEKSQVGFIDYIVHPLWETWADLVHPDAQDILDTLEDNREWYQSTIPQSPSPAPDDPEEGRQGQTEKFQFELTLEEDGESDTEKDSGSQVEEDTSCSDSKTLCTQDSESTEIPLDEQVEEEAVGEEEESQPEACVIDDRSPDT
The test system of data set [8] is Mus musculus. Description: Antiinflammatory activity in A/J mouse assessed as inhibition of leukocyte accumulation in bronchoalveolar space at 100 umol/kg, po administered 1 hr prior to LPS-challenge measured after 18 hrs relative to vehicle-treated control. Type of data set: functional. The conditions noted are these: Lung.
Data set [9] relates to PBMC. The experiment in a line: Antiinflammatory activity in human PBMC assessed as inhibition of LPS-induced TNFalpha production after 24 hrs by ELISA. The data set is classed as functional, cell-based.
A short description of data set [10]: Inhibition of PDE6 at 10 uM.
The subject of data set [11] is Mus musculus. Description: Antiinflammatory activity in A/J mouse assessed as inhibition of neutrophil accumulation in bronchoalveolar space at 100 umol/kg, po administered 1 hr prior to LPS-challenge measured after 18 hrs relative to vehicle-treated control. The data set is classed as functional. The conditions noted are these: Lung.
For data set [12], the target named is 3',5'-cyclic-AMP phosphodiesterase 4C (Homo sapiens, UniProt Q08493). The experiment in a line: Inhibition of human recombinant PDE4C.
Chain of 3',5'-cyclic-AMP phosphodiesterase 4C (Q08493 whole entry): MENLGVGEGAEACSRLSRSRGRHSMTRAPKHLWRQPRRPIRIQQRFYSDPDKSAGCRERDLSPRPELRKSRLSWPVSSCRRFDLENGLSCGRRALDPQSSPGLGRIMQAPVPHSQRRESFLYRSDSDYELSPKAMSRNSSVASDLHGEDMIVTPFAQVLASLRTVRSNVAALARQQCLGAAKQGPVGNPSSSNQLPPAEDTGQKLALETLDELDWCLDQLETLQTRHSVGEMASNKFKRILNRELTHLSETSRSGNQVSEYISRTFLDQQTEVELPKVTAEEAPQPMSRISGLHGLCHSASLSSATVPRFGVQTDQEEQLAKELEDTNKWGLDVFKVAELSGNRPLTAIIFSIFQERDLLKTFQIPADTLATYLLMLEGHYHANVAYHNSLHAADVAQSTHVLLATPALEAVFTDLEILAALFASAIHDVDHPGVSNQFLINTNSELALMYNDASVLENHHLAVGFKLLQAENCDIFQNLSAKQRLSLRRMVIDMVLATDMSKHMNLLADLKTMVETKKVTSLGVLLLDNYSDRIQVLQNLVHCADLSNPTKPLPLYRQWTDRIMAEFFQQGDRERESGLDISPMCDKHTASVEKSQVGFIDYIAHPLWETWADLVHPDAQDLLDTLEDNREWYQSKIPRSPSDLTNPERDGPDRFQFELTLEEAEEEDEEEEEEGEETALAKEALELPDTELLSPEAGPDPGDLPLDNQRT
Data set [13] deals with 3',5'-cyclic-AMP phosphodiesterase 4A (Homo sapiens, UniProt P27815). The experiment in a line: Inhibition of human recombinant PDE4A.
Chain of 3',5'-cyclic-AMP phosphodiesterase 4A (P27815 whole entry): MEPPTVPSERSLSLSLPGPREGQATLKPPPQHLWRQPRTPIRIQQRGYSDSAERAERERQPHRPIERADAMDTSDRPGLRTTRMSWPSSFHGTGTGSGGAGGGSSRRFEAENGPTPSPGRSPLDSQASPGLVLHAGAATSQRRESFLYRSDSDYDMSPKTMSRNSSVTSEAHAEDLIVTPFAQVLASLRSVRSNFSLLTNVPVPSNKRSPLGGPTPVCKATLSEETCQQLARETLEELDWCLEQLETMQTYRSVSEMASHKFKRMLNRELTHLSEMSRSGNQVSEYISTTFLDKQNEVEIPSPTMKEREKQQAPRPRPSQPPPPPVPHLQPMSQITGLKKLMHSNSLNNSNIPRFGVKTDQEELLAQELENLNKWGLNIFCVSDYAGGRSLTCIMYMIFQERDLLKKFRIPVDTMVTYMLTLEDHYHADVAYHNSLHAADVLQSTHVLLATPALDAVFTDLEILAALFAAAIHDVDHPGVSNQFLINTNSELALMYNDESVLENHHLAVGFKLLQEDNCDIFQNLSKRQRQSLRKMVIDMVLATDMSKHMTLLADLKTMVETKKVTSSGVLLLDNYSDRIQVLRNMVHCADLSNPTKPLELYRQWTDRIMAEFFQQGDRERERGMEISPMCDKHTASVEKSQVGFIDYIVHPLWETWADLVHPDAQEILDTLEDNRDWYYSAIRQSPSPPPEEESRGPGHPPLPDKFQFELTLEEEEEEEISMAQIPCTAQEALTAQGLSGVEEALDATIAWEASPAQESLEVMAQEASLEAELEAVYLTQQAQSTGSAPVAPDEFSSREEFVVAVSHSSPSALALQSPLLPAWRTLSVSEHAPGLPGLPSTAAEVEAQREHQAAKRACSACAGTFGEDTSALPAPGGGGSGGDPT
Data set [14] relates to Mus musculus. Description: Antiinflammatory activity in A/J mouse assessed as inhibition of LPS-induced airway resistance provoked by methacholine at 100 umol/kg, po administered 1 hr prior to LPS-challenge measured after 18 hrs relative to vehicle-treated control. Type of data set: functional.
Data set [15] can be described thus: Inhibition of bovine PDE5 using […] as substrate. More on the design: species or system Bos taurus.
Data set [16] relates to Mus musculus. Description: Antiinflammatory activity in A/J mouse assessed as inhibition of LPS-induced airway elastance provoked by methacholine at 100 umol/kg, po administered 1 hr prior to LPS-challenge measured after 18 hrs relative to vehicle-treated control. Type of data set: functional.
Data set [17] in a line: Inhibition of bovine PDE4 using [3H]cAMP as substrate. Set-up: species or system Bos taurus.
The test system of data set [18] is Mus musculus. The experiment in a line: Antiinflammatory activity in A/J mouse lung assessed as inhibition of LPS-induced IL6 production at 100 umol/kg, po administered 1 hr prior to LPS-challenge measured after 18 hrs relative to vehicle-treated control. The data set is classed as functional.
Data set [19] deals with 3',5'-cyclic-AMP phosphodiesterase 4B (Homo sapiens, UniProt Q07343). Description: Inhibition of human recombinant PDE4B.
Chain of 3',5'-cyclic-AMP phosphodiesterase 4B (Q07343 whole entry): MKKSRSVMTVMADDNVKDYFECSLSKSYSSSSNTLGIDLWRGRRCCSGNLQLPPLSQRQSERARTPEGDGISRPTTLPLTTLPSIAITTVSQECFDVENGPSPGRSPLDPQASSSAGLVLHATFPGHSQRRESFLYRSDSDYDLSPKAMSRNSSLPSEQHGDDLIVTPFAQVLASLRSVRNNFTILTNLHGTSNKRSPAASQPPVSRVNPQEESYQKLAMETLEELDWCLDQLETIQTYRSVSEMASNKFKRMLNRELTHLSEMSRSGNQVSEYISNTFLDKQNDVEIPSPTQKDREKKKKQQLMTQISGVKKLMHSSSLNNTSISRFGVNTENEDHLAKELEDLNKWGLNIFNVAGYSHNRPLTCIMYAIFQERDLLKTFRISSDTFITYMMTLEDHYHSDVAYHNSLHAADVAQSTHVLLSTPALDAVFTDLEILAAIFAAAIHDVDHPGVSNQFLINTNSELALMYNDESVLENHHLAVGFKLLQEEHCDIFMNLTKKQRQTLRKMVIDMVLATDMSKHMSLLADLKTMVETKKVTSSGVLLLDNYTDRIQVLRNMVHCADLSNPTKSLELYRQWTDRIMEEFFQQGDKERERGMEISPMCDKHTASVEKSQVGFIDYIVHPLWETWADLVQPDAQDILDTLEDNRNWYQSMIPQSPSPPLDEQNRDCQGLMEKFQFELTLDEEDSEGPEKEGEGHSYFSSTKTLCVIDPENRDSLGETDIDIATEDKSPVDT
The species named for data set [20] is Bos taurus. Description: Inhibition of bovine PDE1 using [3H]cAMP as substrate at 10 uM.
For data set [21], the system named is Mus musculus. The experiment in a line: Antiinflammatory activity in A/J mouse lung assessed as inhibition of LPS-induced TNFalpha production at 100 umol/kg, po administered 1 hr prior to LPS-challenge measured after 18 hrs relative to vehicle-treated control. Type of data set: functional.
The subject of data set [22] is PBMC. The experiment in a line: Antiinflammatory activity in human PBMC assessed as inhibition of LPS-induced TNFalpha production at 10 uM after 24 hrs by ELISA relative to control. The data set is classed as functional. (In general: An ELISA detects its analyte on a solid surface through an enzyme-linked reagent.)
The target of data set [23] is T1, cGMP-dependent 3',5'-cyclic phosphodiesterase (Homo sapiens, UniProt O00408). Description: Inhibition of human PDE2 using [3H]cAMP as substrate at 10 uM.
T1 sequence (O00408 whole entry): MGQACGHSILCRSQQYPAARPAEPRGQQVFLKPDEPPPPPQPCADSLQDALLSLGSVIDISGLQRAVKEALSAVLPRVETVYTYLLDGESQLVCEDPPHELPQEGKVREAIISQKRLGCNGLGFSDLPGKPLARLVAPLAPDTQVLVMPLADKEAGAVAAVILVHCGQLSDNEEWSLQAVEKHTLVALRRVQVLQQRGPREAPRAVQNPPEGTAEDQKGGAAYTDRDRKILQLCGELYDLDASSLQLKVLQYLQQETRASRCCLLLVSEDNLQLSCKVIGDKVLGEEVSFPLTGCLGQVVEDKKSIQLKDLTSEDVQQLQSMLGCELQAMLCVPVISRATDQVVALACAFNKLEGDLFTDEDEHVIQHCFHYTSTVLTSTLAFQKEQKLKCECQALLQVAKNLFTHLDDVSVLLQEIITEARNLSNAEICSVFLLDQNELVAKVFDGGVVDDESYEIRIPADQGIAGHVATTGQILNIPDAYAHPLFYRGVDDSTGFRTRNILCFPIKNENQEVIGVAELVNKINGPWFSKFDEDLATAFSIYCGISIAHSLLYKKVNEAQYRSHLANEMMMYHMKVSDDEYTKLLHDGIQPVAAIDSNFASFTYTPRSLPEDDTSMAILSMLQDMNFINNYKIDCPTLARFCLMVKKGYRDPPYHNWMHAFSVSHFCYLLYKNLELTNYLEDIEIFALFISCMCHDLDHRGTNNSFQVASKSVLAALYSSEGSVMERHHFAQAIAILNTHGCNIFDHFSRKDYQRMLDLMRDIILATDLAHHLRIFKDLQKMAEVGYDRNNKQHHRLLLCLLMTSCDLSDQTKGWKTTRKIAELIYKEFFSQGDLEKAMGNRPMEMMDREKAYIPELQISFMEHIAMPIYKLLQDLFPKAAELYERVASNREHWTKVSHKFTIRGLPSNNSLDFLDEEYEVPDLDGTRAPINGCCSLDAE
For data set [24], the species on record is Bos taurus. Description: Inhibition of bovine PDE5 using […] as substrate at 10 uM.
For data set [25], the target named is T1, cGMP-dependent 3',5'-cyclic phosphodiesterase. Description: Inhibition of human PDE2 using [3H]cAMP as substrate.
The species entered for data set [26] is Bos taurus. Description: Inhibition of bovine PDE3 using [3H]cAMP as substrate at 10 uM.
Data set [27] has as its system Mus musculus. Description: Antiinflammatory activity in A/J mouse assessed as inhibition of LPS-induced airway resistance provoked by methacholine at 45 umol/kg, po administered 1 hr prior to LPS-challenge measured after 18 hrs relative to vehicle-treated control. The data set is classed as functional.
For data set [28], the system named is Mus musculus. Description: Antiinflammatory activity in A/J mouse assessed as inhibition of neutrophil accumulation in bronchoalveolar space at 45 umol/kg, po administered 1 hr prior to LPS-challenge measured after 18 hrs relative to vehicle-treated control. The conditions noted are these: Lung. The data set is classed as functional.
For data set [29], the system named is Mus musculus. Description: Antiinflammatory activity in A/J mouse assessed as inhibition of eosinophils accumulation in bronchoalveolar space at 45 umol/kg, po administered 1 hr prior to LPS-challenge measured after 18 hrs relative to vehicle-treated control. The conditions noted are these: Lung. The data set is classed as functional, organism-based.
The subject of data set [30] is Mus musculus. Description: Antiinflammatory activity in A/J mouse lung assessed as inhibition of LPS-induced TNFalpha production at 45 umol/kg, po administered 1 hr prior to LPS-challenge measured after 18 hrs relative to vehicle-treated control. Type of data set: functional.
For data set [31], the system named is Mus musculus. The experiment in a line: Proemetic activity in A/J mouse assessed as reversal of xylazine/katamine-induced anesthesia at 1 to 50 umol/kg, sc administered 30 mins prior xylazine/ketamine-administration. Type of data set: ADME, organism-based. The note with it: in vivo, 0.5 h.
In data set [32] the test system is Mus musculus. Description: Antiinflammatory activity in A/J mouse assessed as inhibition of mononuclear cell accumulation in bronchoalveolar space at 45 umol/kg, po administered 1 hr prior to LPS-challenge measured after 18 hrs relative to vehicle-treated control. The data set is classed as functional, organism-based. The note with it: Lung.
The subject of data set [33] is Mus musculus. Description: Antiinflammatory activity in A/J mouse assessed as inhibition of leukocyte accumulation in bronchoalveolar space at 45 umol/kg, po administered 1 hr prior to LPS-challenge measured after 18 hrs relative to vehicle-treated control. The data set is classed as functional. The note with it: Lung.
Data set [34] relates to Mus musculus. The experiment in a line: Antiinflammatory activity in A/J mouse lung assessed as inhibition of LPS-induced IL6 production at 45 umol/kg, po administered 1 hr prior to LPS-challenge measured after 18 hrs relative to vehicle-treated control. Type of data set: functional.
Data set [35] has as its system Mus musculus. Description: Antiinflammatory activity in A/J mouse assessed as inhibition of LPS-induced airway elastance provoked by methacholine at 45 umol/kg, po administered 1 hr prior to LPS-challenge measured after 18 hrs relative to vehicle-treated control. Type of data set: functional.

The source made the active and inactive calls. The rule behind the calls is not given here.

Usually inhibition in vivo stands for the change of the read-out against control, counted positive when it falls. In general, IC50 refers to the concentration at which inhibition is half-maximal. In general, inhibition refers to the share of the control response that was lost under treatment. One may read the EC50 as the midpoint of the concentration-response curve.

On to `COc1ccc([C@]2(C#N)CC[C@@H](C(=O)O)CC2)cc1OC1CCCC1` [CILOMILAST], for which the inhibition in vivo at 3 mg/kg in the data set on Mus musculus [1] stood at 93%; in the data set on Mus musculus [2], 43%; with Mus musculus [3], 93%.
For the molecule `COc1ccc(C(=O)N(C)/N=C/c2ccc(OC)c(OC)c2)cc1`, the half-inhibitory concentration (IC50) in [4] came out at 6700 nM; in data set [7] it was 74 nM; in data set [12] it was 505 nM; in [13], 159 nM; in [15] it was 150 nM; in [17] it was 105 nM. In [19], the half-maximal inhibitory concentration (IC50) is 53 nM. In addition, the inhibition in the data set filed under Bos taurus [5] worked out at 98.3%; in data set [10], 35.2%; in the data set filed under Bos taurus [20], 25.1%; in [23], 35.5%. Further, the Activity result with Mus musculus [6] was “Non-toxic”. Also, the inhibition in vivo at 100 µmol/kg with Mus musculus [8] amounted to 81%; in the data set on Mus musculus [11], 68%; in the data set on Mus musculus [14], 61%; with Mus musculus [16], 62%; with Mus musculus [18], 45%; with Mus musculus [21], 51%. Besides, the EC50 in the data set with PBMC [9] was found to be 1450 nM. The inhibition at 10 µM in the data set on PBMC [22] worked out at 84%.
`COc1ccc(/C=N/N(C)C(=O)c2ccccc2OC)cc1OC`: the half-maximal inhibitory concentration (IC50) in data set [4] was determined as 6200 nM; in data set [25], 16800 nM; in data set [17], 210 nM. Also, the inhibition in the data set listed under Bos taurus [5] was 97.8%; in the data set listed under Bos taurus [24], 13.9%; in [10], 11%; in the data set filed under Bos taurus [20], 11%. Moreover, the inhibition in vivo at 100 µmol/kg worked out at 52% in the data set with Mus musculus [8]; 53% with Mus musculus [11]; 61% in the data set with Mus musculus [14]; 59% with Mus musculus [16]; 99% with Mus musculus [18]; 100% in the data set with Mus musculus [21]. For the same molecule, the EC50 with PBMC [9] is 1590 nM. The inhibition at 10 µM in the data set with PBMC [22] amounted to 80%.
`COc1ccc(/C=N/N(C)C(=O)c2ccc3c(c2)OCO3)cc1OC`: the inhibition stood at 96.3% in the data set filed under Bos taurus [5]; 19.4% in the data set filed under Bos taurus [26]; 5.1% in the data set listed under Bos taurus [24]; 0.6% in data set [10]; 0% in the data set filed under Bos taurus [20]; 4% in data set [23]. Also, the inhibition in vivo at 100 µmol/kg with Mus musculus [8] was found to be 62%; in the data set on Mus musculus [11] it was 67%; in the data set on Mus musculus [14] it was 56%; in the data set with Mus musculus [16] it was 64%; in the data set on Mus musculus [18] it was 92%; in the data set on Mus musculus [21], 80%. In the data set with PBMC [9], the EC50 was 540 nM. The IC50 in data set [17] came to 110 nM. For the same molecule, the inhibition at 10 µM in the data set with PBMC [22] is 90%.
Take `COc1ccc(C2CNC(=O)C2)cc1OC1CCCC1` (centres undefined) [ROLIPRAM]: the inhibition in vivo at 45 µmol/kg is 95% in the data set with Mus musculus [27]; 70% in the data set on Mus musculus [28]; 69% in the data set with Mus musculus [30]; 70% in the data set with Mus musculus [33]; 54% in the data set on Mus musculus [34]; 96% in the data set on Mus musculus [35]. In addition, the inhibition result in the data set on Mus musculus [29] and with Mus musculus [32] was “Active” each time. For the same molecule, in the data set with PBMC [9], the EC50 was 130 nM. For the same molecule, the Activity entry with Mus musculus [31] is “Toxic”. The same molecule yielded a 50% inhibitory concentration (IC50) in [17] of 800 nM.
